PMI act hi M6P – increases human PMI activity with near-saturating mannose 6-phosphate. hit rate 0.34% among 190,000. activation factor at 20 µM. coupled PMI enzyme assay, resazurin fluorescence, 20 min; active compounds read high; 1 = untreated enzyme, 0 = substrate-free blank. P34949;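 active = activation factor of 2 or more at 20 µM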
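Test system: human PMI in coupled enzyme assay; Input: PMI at 15 ng/mL final; Medium: HEPES buffer, pH 7.4; Schedule: 20 min incubation at room temperature; Technique: resorufin fluorescence at Ex 544/Em 590 nm; Compound: 20 µM single dose; Probe or stimulus: Near-saturating mannose-6-phosphate, 1.0 mM.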
PMI activator – increases human mannose-6-phosphate isomerase activity; P34949; purified human PMI, coupled resazurin fluorescence, 20 min; active compounds read high; 1 = vehicle control, 0 substrate-free wells; activation factor at 20 µM; hit rate 0.005% among 190,000; AID 1214;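 active = activation factor of 2 or more at 20 µM, relative to plate controls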
KCC2 mod – KCC2 (human) Cl- transport modulation | AID 1456 | KCC2 cells, thallium flux FluoZin-2 fluorescence | hit rate 2.2% among 190,000 | Q9H2X9 | B-score of Tl+ flux slope (higher = more flux/activation; lower = inhibition) at 10 µM;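 active = thallium flux slope and its plate-corrected score both differing from the plate sample mean at a set confidence after two filtering rounds, in either direction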;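 note: slope of fluorescence scaled to starting intensity during 10 to 20 s after thallium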
ROMK primary – human ROMK K+ channel modulation, primary screen | P48048 | Tet-inducible ROMK, thallium flux fluorescence; actives lie on both sides | B-score at 10 µM | hit rate 2% among 130,000;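 active = signal ratio slope over the read window, or its plate-corrected B-score, at least 3 SD from the plate mean, either direction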;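 note: B-score of the F/F0 ratio slope over 7 to 12 s after thallium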
ABCG2 inh – inhibitors of human ABCG2 transporter, ABCB1 counter-screen | IgMXP3 cells, JC-1 efflux, flow cytometry | Q9UNQ0 | inhibition, % at 6.6 µM | hit rate 0.1% among 190,000;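 active = inhibition above 80%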
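Test system: IgMXP3 cells (ABCG2) mixed with DDAO far-red-labelled CCRF-Adr cells (ABCB1). Reagent: JC-1 transporter substrate. Compound dosing: single test compound dose, 6.6 µM final. Times: 10 min compound exposure, 25 °C. Detection: flow cytometry of retained JC-1 fluorescence. Read-out basis: efflux inhibition in percent versus controls. Controls: nicardipine and DMSO wells.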
ABCB1 block – blocks JC-1 efflux by human ABCB1 transporter | P08183 | AID 1326 | inhibition, % at 6.6 µM | hit rate 0.067% among 190,000 | CCRF-Adr cells, flow cytometry; in the data active = inhibition above about 40%;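 note: higher value means more JC-1 retained so stronger ABCB1 efflux block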
Target sequence (P08183 whole entry, looked up): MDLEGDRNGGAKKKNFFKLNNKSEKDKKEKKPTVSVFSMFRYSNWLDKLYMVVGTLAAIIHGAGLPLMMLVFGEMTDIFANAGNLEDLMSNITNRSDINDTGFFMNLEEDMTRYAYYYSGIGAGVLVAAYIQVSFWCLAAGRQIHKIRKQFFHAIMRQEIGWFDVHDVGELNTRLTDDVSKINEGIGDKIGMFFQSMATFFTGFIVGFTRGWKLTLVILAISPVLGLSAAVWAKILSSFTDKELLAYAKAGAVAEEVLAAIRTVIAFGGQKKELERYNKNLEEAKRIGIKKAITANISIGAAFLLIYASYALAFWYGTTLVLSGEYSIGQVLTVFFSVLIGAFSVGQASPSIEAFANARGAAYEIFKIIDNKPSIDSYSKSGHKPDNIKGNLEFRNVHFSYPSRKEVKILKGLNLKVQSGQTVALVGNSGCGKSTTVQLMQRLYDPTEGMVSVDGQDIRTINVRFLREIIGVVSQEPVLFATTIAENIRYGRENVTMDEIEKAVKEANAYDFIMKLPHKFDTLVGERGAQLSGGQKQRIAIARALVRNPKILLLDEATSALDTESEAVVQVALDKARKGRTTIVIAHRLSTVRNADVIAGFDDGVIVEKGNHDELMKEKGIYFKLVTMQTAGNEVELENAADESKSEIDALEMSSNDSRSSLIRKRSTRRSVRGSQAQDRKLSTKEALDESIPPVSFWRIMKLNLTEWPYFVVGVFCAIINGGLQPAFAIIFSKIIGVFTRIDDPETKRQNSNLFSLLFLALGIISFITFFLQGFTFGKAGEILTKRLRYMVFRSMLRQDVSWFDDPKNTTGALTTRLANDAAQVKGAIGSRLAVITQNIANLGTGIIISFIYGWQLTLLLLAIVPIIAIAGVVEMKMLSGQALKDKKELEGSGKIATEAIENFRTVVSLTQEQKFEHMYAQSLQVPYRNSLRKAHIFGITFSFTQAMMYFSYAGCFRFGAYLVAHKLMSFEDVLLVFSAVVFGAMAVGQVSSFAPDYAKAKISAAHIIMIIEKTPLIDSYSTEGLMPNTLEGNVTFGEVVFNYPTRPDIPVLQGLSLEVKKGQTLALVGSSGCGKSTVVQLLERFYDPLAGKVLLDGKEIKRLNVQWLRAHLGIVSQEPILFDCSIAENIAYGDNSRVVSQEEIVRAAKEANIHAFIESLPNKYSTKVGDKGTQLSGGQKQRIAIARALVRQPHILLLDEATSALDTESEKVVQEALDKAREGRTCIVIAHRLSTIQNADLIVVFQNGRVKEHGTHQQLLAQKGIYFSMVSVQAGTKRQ
A number is an active result; i = inactive; nt = not tested or not shown. Compounds with a hit are over-represented: about 3.3% of the library has one in this group of screens.

SMILES | PMI act hi M6P | PMI activator | KCC2 mod | ROMK primary | ABCG2 inh | ABCB1 block
O=C(Nc1nnc(-c2ccc(Cl)cc2)o1)c1ccc(N2C(=O)CCC2=O)cc1 | i | i | 11.6 | i | i | i
CCCCCCC1(C)NC(=S)N(c2ccccc2)N1 (centres undefined) | 3 | i | i | i | i | i
CCC1(c2ccc(Cl)cc2)NC(=S)N(c2ccccc2)N1 (centres undefined) | i | i | 22.9 | nt | i | i
CCCc1cc(=O)[nH]c(SCc2cc(Cl)ccc2OC(F)F)n1 | i | i | i | nt | i | i
O=C(c1ccc(Cl)cc1)c1c[nH]c(C(=O)NNc2ccccc2)c1 | 2.1 | i | i | i | i | i
O=C(COc1ncnc2sccc12)N1CCN(C(=O)c2ccco2)CC1 | i | i | i | i | i | i
O=C1COc2ccc(N3C(=O)C=CC3=O)cc2N1 | i | i | i | i | i | i
O=C(Nc1nnc(-c2ccc3c(c2)CCCC3)o1)c1ccccc1Cl | i | i | 50.4 | nt | i | i
CC(=O)Nc1ccc(S(=O)(=O)Nc2ccc3c(c2)C(=O)OC3)cc1 | i | i | i | i | i | i
C=CCN(c1ccccc1)S(=O)(=O)c1ccc(Cl)c(C(=O)OCC(=O)N(C)C2CCS(=O)(=O)C2)c1 (centres undefined) | i | i | i | i | i | i
COc1cccc2cc(C(=O)NCCc3c[nH]c4ccccc34)c(=O)oc12 | i | i | i | i | i | i
O=C1NC(=O)/C(=C\c2ccccc2Oc2ccc(F)c(F)c2)S1 | i | i | i | nt | i | i
O=C(O)c1ccc(N=NNc2cccc([N+](=O)[O-])c2)cc1 | i | i | i | i | i | i
O=C(COc1ccc(Cl)cc1Cl)NNC(=S)Nc1ccc(F)cc1 | i | i | 4.1 | i | i | i
CCOCC(=O)Nc1cc(C(=O)Nc2cc(C)cc(C)c2)ccc1Cl | i | i | nt | i | i | i
Cc1cc(NCCN2CCOCC2)n2ncc(-c3ccc(Cl)cc3)c2n1 | nt | nt | 4.8 | i | nt | nt
Cc1c(N/C(=N/S(=O)(=O)c2ccc(Cl)cc2)c2ccccc2)c(=O)n(-c2ccccc2)n1C | i | i | i | i | i | i
N#C/C(=N\Nc1cccc([N+](=O)[O-])c1)C(=O)c1ccc(Br)cc1 | i | i | -6.8 | 3.11 | i | i
COc1ccc(/C(C)=N/Nc2cccc(C(=O)O)c2)cc1OC | 2.5 | i | i | i | i | i
O=C(/C=C/c1ccccc1)C1C(=O)c2ccccc2C1=O | i | i | 36 | nt | i | i
CCOCCn1c(N2CCN(c3ccc(OC)cc3)CC2)nc2c1c(=O)n(C)c(=O)n2C | i | i | i | nt | i | i
O=C(NNc1ccc([N+](=O)[O-])cc1)c1ccccc1F | 2.3 | i | i | i | i | i
Cc1ccc(Cc2c(C)[nH]c(=S)[nH]c2=O)cc1 | nt | nt | i | i | nt | nt
S=c1[nH]nc(COc2ccccc2)n1C1CCCCC1 | i | i | 12 | i | i | i
c1ccc(-c2nnc(CN3CCCc4ccccc43)o2)cc1 | 2.1 | i | i | nt | i | i
SMILES | PMI act hi M6P | PMI activator | KCC2 mod | ROMK primary | ABCG2 inh | ABCB1 block
O=C(O)c1ccccc1C(=O)NNc1ccc(F)cc1F | 2.5 | i | i | nt | i | i
C1=C(CCNCC2CCCCC2)CCCC1 | i | i | i | i | i | i
O=C(COC(=O)c1cn(-c2ccccc2)nc1-c1cccnc1)NC1CC1 | i | i | i | i | i | i
O=C(O)COn1c(-c2ccc(Cl)cc2)nc2ccc(Cl)cc21 | i | i | i | i | i | i
COc1ccc(C(=O)ON=C2CCN(c3ccc([N+](=O)[O-])cc3)CC2)cc1 | i | i | i | nt | i | i
O=C(c1ccccc1Sc1ccc([N+](=O)[O-])cc1Cl)N1CCOCC1 | 2.1 | i | i | i | i | i
O=c1[nH]c(=O)c2cc([N+](=O)[O-])cc([N+](=O)[O-])c2[nH]1 | 2.2 | i | i | i | i | i
CC(=C\c1ccccc1)/C=C1/SC(=S)N(CCC(=O)Nc2ccccn2)C1=O | i | i | i | i | i | i
CCCCC1CC(CSC(=N)N)OC1=O (centres undefined) | i | i | i | nt | i | i
O=C(NC(=S)Nc1ccccn1)c1cc(-c2ccccc2)nc2ccccc12 | i | i | 22 | nt | i | i

Source: PubChem BioAssay (several laboratories)
